From ChEMBL document CHEMBL5674889, “Enhanced JunD/RSK3 signalling due to loss of BRD4/FOXD3/miR-548d-3p axis determines BET inhibition resistance” (2020)
Active and inactive are the calls of the source.

Legend:
Type in all cases: functional, cell-based
MDA-MB-231 [1] = assay: Antiproliferative activity in human RPS6KA2-knockdown MDA-MB-231 cells assessed as cell viability at 1 uM for 48 hrs by CellTiter-Glo luminescent cell viability assay
Outline: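 CellTiter-Glo viability: stable overexpressing or shRNA clones (puromycin 1.0 μg/ml selection) seeded 3000 cells/well, adhered overnight, then exposed to 1 μM for 48 h. Luminescence is background-subtracted and normalised to DMSO-treated control. Triplicates, mean ± SD, one-way ANOVA. MDA-MB-231 cells are kept in DMEM and BT549 in RPMI-1640, each with 10% FBS.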

BT-549 [2] = assay: Downregulation of miR-548d-3p expression in human BT-549 cells at 1 uM by real-time PCR analysis
MDA-MB-231 [3] = assay: Antiproliferative activity in human MDA-MB-231 cells assessed as cell growth in the presence of miR-548d-3p at 1 uM by CCK-8 assay
Outline: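 BLBC cells transfected with miR-548d-3p mimic or inhibitor, with or without JQ1; growth read by CCK-8 assay relative to DMSO-treated control, seeded at 3000/well. Triplicates, mean ± SD, one-way ANOVA.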

MDA-MB-231 [4] = assay: Antiproliferative activity in human FOXD3-knockdown MDA-MB-231 cells co-silenced with shRNA of RPS6KA2 assessed as cell growth at 1 uM by CCK-8 assay
BT-549 [5] = assay: Effect on human BT-549 cells assessed as RPS6KA2 mRNA expression in the presence of miR-548d-3p at 1 uM by RT-PCR analysis

Measured: Activity

Cc1sc2c(c1C)C(c1ccc(Cl)cc1)=N[C@@H](CC(=O)OC(C)(C)C)c1nnc(C)n1-2
active: MDA-MB-231 [1] | BT-549 [2] | MDA-MB-231 [3] | MDA-MB-231 [4] | BT-549 [5]
